The values below come from ChEMBL document CHEMBL2321868, “The discovery of novel potent trans-3,4-disubstituted pyrrolidine inhibitors of the human aspartic protease renin from in silico three-dimensional (3D) pharmacophore searches” (J Med Chem, 2013).

Data set [1] is described as follows: Inhibition of human recombinant pepsin A expressed in Escherichia coli using Dabcyl-E-R-Nle-F-L-S-F-P-EDANS as substrate incubated for 1 hr prior to substrate addition measured after 1 hr by FRET-based enzymatic assay.
A short description of data set [2]: AUC (0 to 24 hrs) in jugular vein cannulated Sprague-Dawley rat at 6 mg/kg, po by HPLC-MS analysis. In kind it is ADME, organism-based. On the set-up: time < 24 hr, dose 6 mg/kg, route oral. The note with it: plasma. The procedure, abridged:
(§1)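 Cannulated, fed Sprague–Dawley rats were given 2 mg/kg intravenously and 6 mg/kg orally. Oral bioavailability came from the two routes. t1/2, plasma clearance and Vdss were estimated. Oral Cmax and AUC were taken over 0–24 h.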

A short description of data set [3]: Volume of distribution at steady state in jugular vein cannulated Sprague-Dawley rat at 2 mg/kg, iv by HPLC-MS analysis. The data set is classed as ADME, organism-based. Details: dose 2 mg/kg, route intravenous. The note with it: in vivo, read-out: Vdss. The procedure, abridged:
as §1

Data set [4] can be described thus: Oral bioavailability in jugular vein cannulated Sprague-Dawley rat at 6 mg/kg by HPLC-MS analysis. The note with it: in vivo. The data set is classed as ADME, organism-based. The gist of the method:
as §1

Data set [5] addresses T1, Gastricsin (Homo sapiens, UniProt P20142).
T1 sequence (P20142 whole entry): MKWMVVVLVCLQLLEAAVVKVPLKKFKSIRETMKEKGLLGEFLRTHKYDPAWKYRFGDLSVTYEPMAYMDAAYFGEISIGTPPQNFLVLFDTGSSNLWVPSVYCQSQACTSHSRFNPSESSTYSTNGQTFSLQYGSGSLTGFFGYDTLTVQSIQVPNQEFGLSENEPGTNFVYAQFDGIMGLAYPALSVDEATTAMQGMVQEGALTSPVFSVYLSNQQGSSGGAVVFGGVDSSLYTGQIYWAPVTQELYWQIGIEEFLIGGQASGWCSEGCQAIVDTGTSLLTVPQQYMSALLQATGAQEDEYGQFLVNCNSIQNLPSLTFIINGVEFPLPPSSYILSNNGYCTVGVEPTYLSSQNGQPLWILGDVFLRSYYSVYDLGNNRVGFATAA
As to the kind of experiment: Inhibition of human recombinant pepsin C expressed in Escherichia coli using Dabcyl-E-R-Nle-F-L-S-F-P-EDANS as substrate incubated for 1 hr prior to substrate addition measured after 1 hr by FRET-based enzymatic assay.

Data set [6] deals with T2, Renin (Homo sapiens, UniProt P00797).
T2 sequence (P00797 whole entry): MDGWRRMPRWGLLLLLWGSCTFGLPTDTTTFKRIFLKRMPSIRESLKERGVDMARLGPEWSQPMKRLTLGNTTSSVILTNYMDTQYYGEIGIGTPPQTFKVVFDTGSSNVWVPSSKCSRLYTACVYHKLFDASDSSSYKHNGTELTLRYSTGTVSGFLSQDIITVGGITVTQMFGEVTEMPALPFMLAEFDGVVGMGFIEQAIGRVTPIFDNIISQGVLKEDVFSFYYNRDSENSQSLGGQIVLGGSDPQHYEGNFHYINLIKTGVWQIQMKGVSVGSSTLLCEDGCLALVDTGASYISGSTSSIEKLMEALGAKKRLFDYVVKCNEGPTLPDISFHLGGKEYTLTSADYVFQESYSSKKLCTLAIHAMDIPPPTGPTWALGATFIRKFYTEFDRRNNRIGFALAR
As to the kind of experiment: Inhibition of renin in human plasma using RE(EDANS)IHPFHLVIHTK(Dabcyl)R as substrate incubated for 1 hr prior to substrate addition measured after 2 hrs by FRET-based enzymatic assay. The procedure, abridged: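 Renin activity measured in the presence of human plasma by FRET cleavage of the quenched peptide substrate. IC50 is the half-maximal inhibition.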

The target of data set [7] is T3, Beta-secretase 2 (Homo sapiens, UniProt Q9Y5Z0).
T3 sequence (Q9Y5Z0 whole entry): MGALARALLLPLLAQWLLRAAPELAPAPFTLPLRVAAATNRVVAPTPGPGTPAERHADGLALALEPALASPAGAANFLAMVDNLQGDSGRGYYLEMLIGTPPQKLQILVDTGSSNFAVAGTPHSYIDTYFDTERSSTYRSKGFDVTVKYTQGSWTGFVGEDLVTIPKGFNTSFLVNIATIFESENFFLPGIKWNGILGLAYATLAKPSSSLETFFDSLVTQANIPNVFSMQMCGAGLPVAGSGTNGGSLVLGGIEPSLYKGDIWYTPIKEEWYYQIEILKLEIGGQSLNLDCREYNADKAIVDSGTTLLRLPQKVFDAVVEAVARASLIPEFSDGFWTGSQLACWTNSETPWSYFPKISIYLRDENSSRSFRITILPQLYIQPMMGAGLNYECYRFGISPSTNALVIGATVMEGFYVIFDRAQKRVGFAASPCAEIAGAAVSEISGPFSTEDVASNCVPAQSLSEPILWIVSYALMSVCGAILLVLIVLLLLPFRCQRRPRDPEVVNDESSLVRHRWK
In words: Inhibition of human recombinant BACE-2 expressed in baculovirus-infected insect sf9 cells using RE( EDANS)-EVNLDAEF-K(DABSYL)-R as substrate incubated for 1 hr prior to substrate addition measured after 1 hr by FRET-based enzymatic assay.

The nature of data set [8]: Plasma clearance in Sprague-Dawley rat at 2 mg/kg, iv by HPLC-MS analysis. In kind it is ADME, organism-based. Details: dose 2 mg/kg, route intravenous. The procedure, abridged:
as §1

The target in data set [9] is Voltage-gated inwardly rectifying potassium channel KCNH2 (Homo sapiens, UniProt Q12809). As to the kind of experiment: Inhibition of human ERG by dofetilide binding assay. The gist of the method:
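hERG affinity from an in vitro dofetilide binding assay. The IC50 is the mean of two independent measurements.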

Data set [10] relates to Rattus norvegicus. As to the kind of experiment: Antihypertensive activity in double transgenic rat overexpressing human renin and angiotensinogen assessed as reduction in mean arterial pressure at 6 to 30 mg/kg, po after 12 hrs. The data set is classed as functional, organism-based. The note with it: Artery. The procedure, abridged: (§2)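 Double-transgenic rats overexpressing human renin and human angiotensinogen, with telemetry. Each received a single oral dose of 6 or 30 mg/kg. The read-out was mean arterial pressure, reported as the peak change from dosing.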

A short description of data set [11]: Half life in jugular vein cannulated Sprague-Dawley rat at 2 mg/kg, iv by HPLC-MS analysis. Particulars: in vivo. Details: dose 2 mg/kg, route intravenous. In kind it is ADME, organism-based. The gist of the method:
as §1

The target of data set [12] is 5-hydroxytryptamine receptor 2B (Homo sapiens, UniProt P41595). As to the kind of experiment: Inhibition of 5-HT2B (unknown origin).
Data set [13] has as its system Rattus norvegicus. As to the kind of experiment: Antihypertensive activity in po dosed double transgenic rat overexpressing human renin and human angiotensinogen assessed as reduction in mean arterial pressure. In kind it is functional, organism-based. Particulars: Artery. The gist of the method:
as §2

The nature of data set [14]: Cmax in jugular vein cannulated Sprague-Dawley rat at 6 mg/kg, po by HPLC-MS analysis. Details: dose 6 mg/kg, route oral. In kind it is ADME, organism-based. The note with it: in vivo. The gist of the method:
as §1

Data set [15] deals with T4, 5-hydroxytryptamine receptor 1A (Homo sapiens, UniProt P08908).
T4 sequence (P08908 whole entry): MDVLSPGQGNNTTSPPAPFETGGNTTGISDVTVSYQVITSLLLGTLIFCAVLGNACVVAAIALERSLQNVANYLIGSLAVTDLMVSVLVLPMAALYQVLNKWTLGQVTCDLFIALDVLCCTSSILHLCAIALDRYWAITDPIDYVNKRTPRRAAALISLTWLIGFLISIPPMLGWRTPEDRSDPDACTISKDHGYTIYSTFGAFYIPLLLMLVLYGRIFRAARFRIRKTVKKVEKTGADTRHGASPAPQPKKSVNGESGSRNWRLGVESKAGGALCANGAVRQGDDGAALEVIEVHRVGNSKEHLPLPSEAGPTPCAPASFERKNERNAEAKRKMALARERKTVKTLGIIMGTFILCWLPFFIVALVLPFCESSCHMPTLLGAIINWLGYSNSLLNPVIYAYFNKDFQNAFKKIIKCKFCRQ
As to the kind of experiment: Inhibition of 5-HT1A (unknown origin).

Active and inactive are the calls of the source. The calls are words filed in the database; no cut-off is given here.

5-hydroxytryptamine receptor 2B, sequence (P41595 whole entry): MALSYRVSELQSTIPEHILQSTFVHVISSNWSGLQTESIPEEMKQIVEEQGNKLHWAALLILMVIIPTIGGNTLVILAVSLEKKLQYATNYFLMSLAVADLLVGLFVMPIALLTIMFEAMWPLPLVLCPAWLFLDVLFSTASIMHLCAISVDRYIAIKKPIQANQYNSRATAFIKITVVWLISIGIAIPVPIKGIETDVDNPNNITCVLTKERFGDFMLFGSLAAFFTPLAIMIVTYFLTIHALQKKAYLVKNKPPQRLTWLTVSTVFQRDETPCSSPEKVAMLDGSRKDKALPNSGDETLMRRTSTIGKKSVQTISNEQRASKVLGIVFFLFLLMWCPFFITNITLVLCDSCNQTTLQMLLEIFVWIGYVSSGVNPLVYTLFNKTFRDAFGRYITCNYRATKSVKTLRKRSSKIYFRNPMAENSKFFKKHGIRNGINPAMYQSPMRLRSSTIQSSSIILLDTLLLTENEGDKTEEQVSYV
Voltage-gated inwardly rectifying potassium channel KCNH2, sequence (Q12809 whole entry): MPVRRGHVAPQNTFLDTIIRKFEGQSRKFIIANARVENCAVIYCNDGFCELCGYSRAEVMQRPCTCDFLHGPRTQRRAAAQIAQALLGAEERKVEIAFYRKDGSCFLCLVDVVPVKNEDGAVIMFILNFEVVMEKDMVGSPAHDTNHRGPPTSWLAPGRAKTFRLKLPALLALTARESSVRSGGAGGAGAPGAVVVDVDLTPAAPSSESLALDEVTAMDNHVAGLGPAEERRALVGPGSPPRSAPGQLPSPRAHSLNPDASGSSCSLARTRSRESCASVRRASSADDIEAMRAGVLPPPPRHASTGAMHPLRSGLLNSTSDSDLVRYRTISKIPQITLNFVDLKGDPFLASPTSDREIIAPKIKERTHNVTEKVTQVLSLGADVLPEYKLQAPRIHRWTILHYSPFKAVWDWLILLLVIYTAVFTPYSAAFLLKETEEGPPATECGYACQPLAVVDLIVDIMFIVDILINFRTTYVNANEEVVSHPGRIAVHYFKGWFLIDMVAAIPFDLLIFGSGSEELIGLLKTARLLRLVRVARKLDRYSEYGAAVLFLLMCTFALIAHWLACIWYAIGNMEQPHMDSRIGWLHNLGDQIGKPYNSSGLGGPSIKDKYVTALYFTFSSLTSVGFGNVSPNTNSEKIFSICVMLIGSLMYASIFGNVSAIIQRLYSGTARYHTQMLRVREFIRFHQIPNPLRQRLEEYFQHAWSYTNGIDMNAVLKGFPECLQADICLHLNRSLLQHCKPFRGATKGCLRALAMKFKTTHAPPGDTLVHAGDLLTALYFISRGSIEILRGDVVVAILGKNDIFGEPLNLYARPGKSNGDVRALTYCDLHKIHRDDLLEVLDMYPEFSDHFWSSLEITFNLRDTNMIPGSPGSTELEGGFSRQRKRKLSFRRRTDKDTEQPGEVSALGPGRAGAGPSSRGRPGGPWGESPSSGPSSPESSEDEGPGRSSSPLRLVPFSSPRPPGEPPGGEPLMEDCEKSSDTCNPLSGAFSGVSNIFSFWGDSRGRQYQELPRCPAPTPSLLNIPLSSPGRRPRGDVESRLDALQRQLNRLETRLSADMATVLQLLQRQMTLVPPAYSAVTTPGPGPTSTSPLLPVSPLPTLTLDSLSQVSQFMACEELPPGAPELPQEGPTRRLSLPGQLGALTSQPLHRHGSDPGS

Consider `COCCCOc1cc(C(=O)N(C[C@@H]2CNC[C@H]2Cc2ccccc2)C(C)C)ccc1OC.Cl`, for which the IC50 in data set [1] is more than 30 µM; in data set [5], more than 30 µM; in [6] it was 0.3 µM; in data set [7] it was more than 30 µM; in [9], 14.5 µM; in data set [12], more than 1 µM. In data set [15], this compound came in with an IC50 of more than 1 µM. Moreover, the AUC(0-t) at 24 h in [2] worked out at 4.81 µM·h. Besides, the Vd in data set [3] turned out to be 2.8 L/kg. The compound also had a bioavailability in [4] of 53%. In addition, in data set [8], the clearance is 25 mL/min/kg. The result in data set [10] was Active. In addition, the half-life in data set [11] was 2 h. Further, the Activity result in data set [13] was “Dose-dependent effect”. In [14], this compound showed a Cmax of 1310 nM.

As usually defined, the IC50 is the concentration that gives 50% inhibition. The term AUC(0-t) denotes the area under the concentration-time curve up to a stated or last time point. What is called bioavailability is the share of a dose that reaches the circulation, judged against a reference dose that is usually intravenous. Lower therefore signals poor availability. In general, clearance refers to the rate of elimination divided by the concentration. Broadly, the half-life is the time in which the quantity being followed falls by half. The low end stands for rapid decline, the high end for slow decline. By Cmax is commonly meant the maximum level reached in the sampled fluid or tissue.
